Results taken from ChEMBL document CHEMBL4613269, “2-((4-Arylpiperazin-1-yl)methyl)benzonitrile Derivatives as Orally Available Inhibitors of Hepatitis C Virus with a Novel Mechanism of Action” (J Med Chem, 2020).
Active and inactive are the calls of the source. No cut-off for these calls is given here.

How the values were obtained:
Hepatitis C virus [1] = experiment: Antiviral activity against HCV genotype 2a pseudoparticle infected in human Huh7.5 cells assessed as reduction in viral replication at 2 to 4 uM; format: functional, organism-based; details: Hepacivirus hominis, subtype 2a
Summary of the method: (§1)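 Genotype 1b or 2a HCV pseudoparticles made by co-transfecting HEK 293T cells with envelope and luciferase-reporter HIV plasmids; input standardized by luciferase. Huh7.5 cells co-incubated with compound and HCVpp for 4 h at 37°C, washed, then luciferase read at 72 h.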

Hepatitis C virus [2] = experiment: Antiviral activity against HCV genotype 1b pseudoparticle infected in human Huh7.5 cells assessed as reduction in viral replication at 2 to 4 uM; format: functional, organism-based; details: Hepacivirus hominis, subtype 1b; summary of the method: as §1
Influenza A virus = experiment: Antiviral activity against influenza A virus H3N2/95-359 infected in MDCK cells assessed as reduction in virus-induced cytopathic effect incubated for 48 hrs by Reed-Muench method; format: functional, organism-based; details: H3N2/95-359, MDCK
[3] = Cytotoxicity in MDCK cells assessed as reduction in cell viability; format: cell-based, Canis lupus familiaris; details: dog
[4] = Selectivity index, ratio of CC50 for cytotoxicity in MDCK cells to EC50 for Antiviral activity against influenza A virus H3N2/95-359 infected in MDCK cells; format: toxicity, cell-based; details: dog, read-out: Ratio CC50/EC50
Hepatitis C virus [5] = experiment: Antiviral activity against HCV genotype 2a pseudoparticle infected in human Huh7.5 cells assessed as reduction in viral replication at 10 uM; format: functional, organism-based; details: Hepacivirus hominis, subtype 2a; summary of the method: as §1
Hepatitis C virus [6] = experiment: Antiviral activity against wild type HCV by qRT-PCR analysis based by Reed-Muench method; format: functional, organism-based, Hepacivirus hominis
Summary of the method: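 Huh7.5 cells seeded 24 h, then infected with wild-type (or mutant) HCV with compound added at the same time. Incubated 72 h. Intracellular HCV RNA measured by qRT-PCR, 2^-ΔCt method, normalized to GAPDH. Eight-step 1:5 serial dilutions in triplicate; EC50 by Reed & Muench; three independent experiments.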

Hepatitis C virus [7] = experiment: Antiviral activity against HCV genotype 1b pseudoparticle infected in human Huh7.5 cells assessed as reduction in viral replication at 10 uM; format: functional, organism-based; details: Hepacivirus hominis, subtype 1b; summary of the method: as §1
[8] = Cytotoxicity in human Huh7.5 cells assessed as reduction in cell viability incubated for 96 hrs by MTT assay; format: cell-based
Summary of the method: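 Huh7.5 cells seeded 24 h before compound addition. Viability read by MTT at 96 h. Eight-step 1:5 serial dilutions in triplicate; CC50 by Reed & Muench; three independent experiments.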

Hepatitis C virus [9] = experiment: Antiviral activity against HCV GS4.3 infected in human Huh7.5 cells assessed as reduction in viral NS3 protein levels at 1 uM incubated for 72 hrs by Western blot assay; format: functional, organism-based; details: Hepacivirus hominis
Hepatitis C virus [10] = experiment: Antiviral activity against HCV GS4.3 infected in human Huh7.5 cells assessed as reduction in viral replication at 0.3125 to 5 uM simultaneously treated with viral infection for 4 hrs and measured after 72 hrs by In-Cell Western assay; format: functional, organism-based; details: Hepacivirus hominis
Summary of the method: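 Huh7.5 cells infected with HCV while incubated with compound, either for 4 h across a concentration series or at 1.0 µM for varied times down to 15 min. Supernatant then replaced with fresh medium. Intracellular Core protein measured by In-Cell Western at 72 h.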

Hepatitis C virus [11] = experiment: Antiviral activity against HCV expressing NS3 A156T mutant by qRT-PCR analysis based by Reed-Muench method; format: functional, organism-based, Hepacivirus hominis
Summary of the method: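 Huh7.5 cells seeded at 3×10^4/cm², infected 24 h later with wild-type or mutant HCV stock while compound or solvent was added at the same time. Intracellular HCV RNA measured by qRT-PCR at 72 h, normalised to GAPDH, 2^-ΔCT method. EC50 by Reed & Muench from eight-step 1:5 serial dilutions, triplicate wells.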

[12] = Selectivity index, ratio of CC50 for cytotoxicity in human Huh7.5 cells assessed as reduction in cell viability incubated for 96 hrs by MTT assay to EC50 for antiviral activity against HCV J6/JFH/JC1 infected in human Huh7.5 cells incubated for 72 hrs by In-Cell Western assay; format: toxicity, cell-based; details: read-out: Ratio CC50/EC50
Summary of the method: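 HCVcc (MOI=0.1) infected Huh7.5 cells co-treated with eight-step 1:5 serial dilutions, triplicate wells. After 72 h, fixed, permeabilized, and stained for HCV Core and GAPDH with IR-dye secondaries. Core normalized to GAPDH. CC50 came from MTT at 96 h in uninfected Huh7.5 cells. EC50/CC50 were derived by Reed & Muench, mean ± SD of three independent experiments.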

Hepatitis C virus [13] = experiment: Antiviral activity against HCV J6/JFH/JC1 infected in human Huh7.5 cells incubated for 72 hrs by In-Cell Western assay; format: functional, organism-based, Hepacivirus hominis; details: J6/JFH/JC1, Huh7.5, 72 h
Summary of the method: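 Huh7.5 cells infected with HCVcc (MOI 0.1) and treated with compound at the same time for 72 h. Cells fixed with PFA, permeabilized, then stained for HCV Core and GAPDH with IR-dye secondaries. Core signal normalized to GAPDH. Eight-step 1:5 dilutions in triplicate; EC50 by Reed & Muench; mean of three experiments.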

SMILES: Cc1nc(Nc2ncc(C(=O)Nc3c(C)cccc3Cl)s2)cc(N2CCN(CCO)CC2)n1
- Activity (Hepatitis C virus [1]): Active
- Activity (Hepatitis C virus [2]): Active

SMILES: CCOC(=O)C1=C[C@@H](OC(CC)CC)[C@H](NC(C)=O)[C@@H](N)C1 [OSELTAMIVIR]
- EC50 (Influenza A virus): 2140 nM
- CC50 [3]: > 640000 nM
- selectivity ratio [4]: > 299

SMILES: CCC[C@H](NC(=O)[C@@H]1[C@H]2CCC[C@H]2CN1C(=O)[C@@H](NC(=O)[C@@H](NC(=O)c1cnccn1)C1CCCCC1)C(C)(C)C)C(=O)C(=O)NC1CC1 [TELAPREVIR]
- Activity (Hepatitis C virus [5]): inactive
- EC50 (Hepatitis C virus [6]): 7.8 nM
- Activity (Hepatitis C virus [7]): inactive
- CC50 at 96 h [8]: 55000 nM
- Activity (Hepatitis C virus [9]): Active
- Activity (Hepatitis C virus [10]): inactive
- EC50 (Hepatitis C virus [11]): 1210 nM
- selectivity ratio [12]: 377
- EC50 (Hepatitis C virus [13]): 146 nM
